Reference: ChEMBL document CHEMBL4513216, “Probing the Open Global Health Chemical Diversity Library for Multistage-Active Starting Points for Next-Generation Antimalarials” (ACS Infect Dis, 2020)

Assay: Toxicity liver stage against HepG2, at 10uM
Type: cell-based
Design: test concentration 10 uM, cell line HepG2-A16-CD81EGFP
Conditions: human, HepG2-A16-CD81EGFP cells; read-out: INHIBITION
How it was run: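 Uninfected HepG2-A16-CD81EGFP cells, 3 × 10^3 per well, 1536-well, plated on prespotted compound at 10 μM final, parasite-free screening media added to match infected plates; puromycin 10 μM positive, DMSO 0.5% negative; run in parallel with 48 h PbLuc assay at 37 °C, 5% CO2; viability by CellTiter-Glo luminescence, normalized to controls.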

Structure (SMILES)	cytotoxicity at 10 µM
O=C(O)C1CCCN1c1nc(-c2ccc(Cl)c(Cl)c2)cc(C(F)(F)F)n1 (stereo not given)	32.1%
CN1CC=C(c2noc(CCC(=O)N3CCc4ccccc4C3)n2)CC1	6.97%
CC(C)n1ccc2c(NC(=O)c3n[nH]c4c3CCC4)cccc21	7.64%
COc1ccc(CC(C)(O)CNC(=O)Cc2ccc(F)cc2)cc1 (stereo not given)	3.91%
O=C(Nc1cnc(N2CCOCC2)nc1)c1ccc(C(F)(F)F)cc1	9.94%
Cc1ccc(S(=O)(=O)N2CCC(Oc3ccccn3)CC2)c(C)c1	26.3%
Cc1c(C)n(Cc2ccncc2)c2nc3c(c(N)c12)CCCCCC3	9.18%
COc1ccc(NC2CCc3c2[nH]c(=O)n(C2CCCCC2)c3=O)cc1 (stereo not given)	2%
CC(C)c1nnc2ccc(N3CCC(C(=O)Nc4nccs4)CC3)nn12	42.6%
CCC1=NC(SCC(=O)c2ccccc2)c2cc(CC)sc2N1 (stereo not given)	-12.5%
CCCc1nc(N2CCCCCC2)c2c(n1)c(C)nn2CC	39.4%
Fc1ccccc1-c1nnn(CCCc2nn[nH]n2)n1	-4.3%
Cc1cc2c(cc1Cl)C=CC1(CCN(CC(=O)NC3CCCC3)CC1)O2	17%
Cc1ccc(Oc2c(F)cccc2OC[C@@H](N)CC(C)C)cc1	-8.94%
Cc1nn(C)cc1C1=NS(=O)(=O)N(C)C(C(=O)Nc2ccc(Cl)cc2)=C1	7.9%
Nc1cc(CCC2CN(Cc3ccc4cc[nH]c4c3)CCO2)ccn1 (stereo not given)	-10.6%
Cc1ccc(S(=O)(=O)N2C[C@H]3C[C@H](NC(=O)c4ccnn4C)[C@H]3C2)cc1	85.2%
NS(=O)(=O)c1ccc(NCc2ccccc2)cc1C(F)(F)F	3.85%
Fc1ccc(CNCc2cc(Br)c3c(c2)OCO3)cc1	0.658%
CCc1cnc(COc2ccc(OC3CCCCNC3=O)cc2)o1 (stereo not given)	0.318%
CNC(=O)CCOC(=O)c1cccc(-n2cccn2)c1	-39.6%
CCc1nc(CN2CCN(C(=O)c3cc(C)nn3C)CC2)cs1	3.83%

Structure (SMILES)	cytotoxicity at 10 µM
Cc1cc(N(C)CC2COc3ccccc3O2)nc(N)n1 (stereo not given)	17.6%
Cc1noc(C)c1C(=O)N(C)C(C)c1cccnc1 (stereo not given)	0.363%
CCn1nc2c(cc1=O)CN(c1ncnc3sccc13)CC2	47.5%
O=C(Nc1ccncc1)NC1CCN(c2ccccc2OC(F)F)C1 (stereo not given)	15.6%
COc1ccnc(N2CCCN(c3nc(C4CC4)ns3)CC2)n1	0.142%
CCC(=O)NC1CCCN(C(=O)c2ccc(OCC3CC3)nc2)C1 (stereo not given)	15.2%
Cc1ncc(C(=O)NCCNc2ncnc3sccc23)s1	27.6%
CCCC(=O)N(C)c1cccc2ncccc12	3.94%
Cc1cccc(OCC(O)CN2CCN(c3nccs3)CC2)c1 (stereo not given)	16.5%
Cc1cnn(CC2CN(CCCS(=O)(=O)N(C)C)CCO2)c1 (stereo not given)	-2.71%
Cc1[nH]ncc1CCCNC(=O)Nc1ccc(F)cc1	3.91%
O=c1[nH]ncc(NCCOc2ccc3c(c2)CCC3)c1Cl	34.5%
Fc1ccc(CN2CCCC2Cn2cncn2)c2ncccc12 (stereo not given)	11.7%
Cc1ccc(-c2n[nH]cc2CNCCn2cccn2)o1	-11.2%
Fc1ccc(-c2n[nH]cc2CNCCn2cccn2)cc1	8.1%
Cc1nc(C)n(CC2CCCN2CC(=O)NCCC2=CCCCC2)n1 (stereo not given)	-0.527%
O=C(c1cc(F)cc2[nH]cnc12)N1CCCCC1Cn1cccn1 (stereo not given)	16.5%
CNC(=O)Cc1nc(CNc2ccc(SC)c(F)c2)cs1	-1.99%
CCNC(=O)N1CCC(NC(=O)NCCc2cccc(C)c2)C1 (stereo not given)	-42.2%
Cc1ccc(-c2ncc(CNc3cnccc3CO)s2)cc1	-7.65%
CCCNC(=O)c1cccc(CNCc2csc(C(C)(C)C)n2)c1	12.3%
COCC(O)CNc1ccc(C#N)cc1C(F)(F)F (stereo not given)	13.3%

Structure (SMILES)	cytotoxicity at 10 µM
Cc1nnc2n1CCN(CC(O)CN1CCC(C)CC1)C2 (stereo not given)	2.78%
O=C1C(N2CC[C@@H](O)C2)CCCN1Cc1cccc(C(F)(F)F)c1 (stereo not given in full)	1.22%
CCc1ccc(CNC(=O)c2ccc(N3CCOC3=O)cc2)s1	22.5%
Cc1nc(CN2CCCC(Nc3ncnc4ccsc34)C2)no1 (stereo not given)	42.2%
Cc1ccc(OCC(O)CN(C)CC(=O)Nc2cc(C)on2)c(C)c1 (stereo not given)	-17.3%
O=C(c1ccc(Br)s1)N1CCN(Cc2ccc(OC(F)(F)F)cc2)CC1	23.1%
Cc1n[nH]cc1CNc1ccc2c(c1)CN(C(=O)OC(C)(C)C)CC2	14.9%
CN(Cc1ccc(N2CCCCC2)cc1)Cc1noc(C(C)(C)C)n1	12.5%
CC(=O)N1CCC(c2nc3ccc(-c4cccc(F)c4)cn3n2)CC1	12.4%
COCC(=O)N1CCC2(CC1)CN(CC1CC1)c1ccc(F)cc12	-103%
O=S(=O)(c1ccccc1)N1CCC2(CCCN2Cc2cccc(F)c2)C1 (stereo not given)	-68.4%
O=C(N1CCCC1)N1C[C@@H]2CN(Cc3ccoc3)CCO[C@@H]2C1	-76.7%
O=C(c1cccs1)N1C[C@H]2CCC[C@@]2(COCC2CCOCC2)C1	-68.9%
Cc1ncc(-c2ccnc(NCCO)n2)c(C2CCCCC2)n1	-11%
CCc1ccc(-c2ncc3c(n2)N(C)CCN(CCN(C)C)C3=O)cc1	-9.52%
CCC(Nc1nc(C)nc2onc(C)c12)c1cccs1 (stereo not given)	52.4%
COCCc1noc(C2CCCN(c3ncnc4c3CCC4)C2)n1 (stereo not given)	19.3%
COc1ccc(C(=O)C2CCCN(Cc3cccc(F)c3)C2)c(OC)c1 (stereo not given)	6.4%
CCCc1nnc(N2CCC(N3CCCC3)CC2)o1	-16.3%
COCCC1(C(=O)O)CCCN(C(=O)c2cc(F)ccc2OC)C1 (stereo not given)	-11.4%
CN1CCCC2(CC1)CCN(C(=O)CCc1ccccc1F)CC2	-5.95%
O=C(O)[C@@H]1CN(C(=O)Cc2ccccc2Cl)C[C@H]1C1CC1	9.53%

Structure (SMILES)	cytotoxicity at 10 µM
N[C@@H]1c2ccccc2C2(CCN(c3ccc(C(F)(F)F)cn3)CC2)[C@H]1O	-5.78%
CC(C)c1noc(CN(Cc2cccnc2)C2CN3CCC2CC3)n1 (stereo not given)	17.2%
COc1ccnc(CNc2nc(C)nc3ccsc23)c1	40.5%
C[C@@H](O)[C@H](NC(=O)c1csc2nc(-c3ccccc3F)cn12)C(N)=O	2.37%
Nc1nc(NCCO)cc(N2CCc3c([nH]c4ccccc34)C2)n1	11.9%
CN(Cc1ccn[nH]1)Cc1c[nH]nc1-c1ccc(F)cc1	-6.41%
Cc1cnc(C)c(N2CCC(c3nnc(CN(C)C)n3C3CC3)CC2)n1	-0.918%
O=C(NCc1cnn2cccnc12)c1cccc(CC2CCNCC2)c1	-44.5%
COCCN1CC2(CCCN(c3ncc(Cl)cc3F)C2)CCC1=O (stereo not given)	21.8%
Cc1cc(NCc2cc(C)oc2C(F)(F)F)n2nc(C)cc2n1	49.1%
Cc1cc(NCc2cc3n(n2)CCCN(C(=O)C2CCC2)C3)nc(N)n1	-146%
O=c1cc(N2CCNCC2)cnn1Cc1noc(C2CCCC2)n1	-53.5%
Cn1ncc(NC(=O)Cn2cc(-c3ccc(F)cn3)cn2)n1	7.16%
COc1ccc(OC)c(C2CCN(c3ccc4cc[nH]c4n3)C2)c1 (stereo not given)	-1.6%
COc1cccc(-c2noc3c2CN(c2nc(C)ncc2C)CC3)c1	45.1%
CCN(CC)C(CNCc1ccc(O)cc1)c1ccco1 (stereo not given)	1.29%
O=C(Cc1nc(-c2ccncc2)n[nH]1)N1CCOCC1	-0.749%
Cc1ccc(CN2CCN(c3nc4c(s3)c(C)nn4C)C(C)C2=O)cc1 (stereo not given)	76.5%
COCCCNC(=O)Cc1nc(-c2ccncc2)n[nH]1	-9.72%
O=C1[C@@H]2CN(Cc3cc4ccccc4o3)C[C@]2(C(=O)O)CN1CC1CC1	-5.22%
CC1CCN(CCCNC(=O)c2ccc(N(C)S(C)(=O)=O)cc2Cl)CC1	-0.488%
CCc1ccc(C2CC(=O)Nc3c2c(=O)[nH]n3C(C)C)cc1 (stereo not given)	-6.87%

Structure (SMILES)	cytotoxicity at 10 µM
COc1cccc2c1OCC(NCCc1cnn(-c3ccccc3)c1)C2 (stereo not given)	-0.6%
Cn1ncc2c(NCCOc3ccc(F)cc3)nc(C3CCCC3)nc21	6.1%
O=C(c1ccc(C2CCCO2)s1)N1CCN(c2ccccc2F)CC1 (stereo not given)	-15.1%
CC(C)OCc1ccc(CNc2cncc(-n3cccn3)n2)cc1	43.8%
Cc1nc(CN2CCCC2c2noc(C3CC3)n2)nc2ccccc12 (stereo not given)	-19%
CNc1cc2c(nn1)CCN(C(=O)c1cc(C)n(C3CC3)c1C)C2	-14.4%
Cc1cc(C)n(CC2CN(Cc3nc4ccccc4s3)CCO2)n1 (stereo not given)	3.93%
COc1ccccc1OCCN1CCCCC1Cn1cncn1 (stereo not given)	-32.7%
CC1CCCN(Cc2csc(-c3ncccn3)n2)CC1 (stereo not given)	2.73%
CC(C)Cc1noc(CN2CCN(CCOc3ccc(Cl)cc3)CC2)n1	24%
CCc1cccc(N2CCC(NC(=O)c3cc[nH]n3)CC2)c1	3.08%
c1ccc(OCCNC2=NCCCN2)cc1	-2.34%
Cc1ccc(O)c(CN(CCCn2ccnc2)Cc2ccc(C)s2)c1	-25.8%
Fc1ccc(CN2CCC3(CC2)CN(c2ccccn2)CCO3)cc1	-0.359%
O=C(c1ccsc1)N1C[C@@H]2CCN(c3cccnc3)C[C@@H]2C1	-69.3%
CC(C)(C)CN1CCCC12CCN(S(=O)(=O)c1ccccc1)C2 (stereo not given)	-67.5%
Cc1ccc(O[C@@H]2C[C@H]3CN(c4ncc(F)cn4)CCN3C2)cc1	35.3%
Fc1cccc(N2CCCC3(CN(Cc4ccco4)CCO3)C2)c1 (stereo not given)	-63.5%
CN(C)CCN1C2(CCN(Cc3nccs3)C2)c2ccccc2S1(=O)=O (stereo not given)	-71.8%
O=C1COC2(CCN(CC3CC3)CC2)CN1c1ccsc1	-79.2%
O=C(c1ccco1)N1CCC2(CCCN(c3ncccn3)C2)C1 (stereo not given)	-105%
O=C1[C@@H]2CC[C@@H](CN(c3ncnc4ccsc34)C2)N1CC1CC1	15.2%
